# Results reported in ChEMBL document CHEMBL2321684, “Novel hybrids of optically active ring-opened 3-n-butylphthalide derivative and isosorbide as potential anti-ischemic stroke agents” (J Med Chem, 2013).
# Calls of active or inactive are those of the source. The calls are words filed in the database; no cut-off is given here.
# Legend:
# [1] = tested on: Rattus norvegicus; test: Antiischemic activity in Sprague-Dawley rat assessed as reduction in middle cerebral artery occlusion-induced abnormal changes in brain at 340 mg/kg administered via gavage for 7 days prior to middle cerebral artery occlusion-challenge measured after 24 hrs by microscopic analysis; format: functional, organism-based; set-up: dose 340 mg/kg
# Summary of the method: (§1)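 Male SD rats (280−320 g), n = 12 per group, dosed by gavage daily for 7 days in 0.5% CMC-Na vehicle. Sham animals received vehicle only. Two hours after the last dose, rats were anesthetized with chloral hydrate (300 mg/kg ip) and given MCAO for 2 h, then reperfused. Body temperature was held at 37 °C. All endpoints were read at 24 h post reperfusion.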
# [2] = tested on: Rattus norvegicus; test: Antiischemic activity in Sprague-Dawley rat assessed as reduction in middle cerebral artery occlusion-induced inflammatory infiltrates in brain at 340 mg/kg administered via gavage for 7 days prior to middle cerebral artery occlusion-challenge measured after 24 hrs by microscopic analysis; format: functional, organism-based; set-up: dose 340 mg/kg; summary of the method: as §1
# [3] = tested on: Rattus norvegicus; test: Antiischemic activity in Sprague-Dawley rat assessed as reduction in middle cerebral artery occlusion-induced inflammatory infiltrates in brain at 80 mg/kg administered via gavage for 7 days prior to middle cerebral artery occlusion-challenge measured after 24 hrs by microscopic analysis; format: functional, organism-based; set-up: dose 80 mg/kg; summary of the method: as §1
# [4] = tested on: Rattus norvegicus; test: Antiischemic activity in Sprague-Dawley rat assessed as reduction in middle cerebral artery occlusion-induced abnormal changes in brain at 80 mg/kg administered via gavage for 7 days prior to middle cerebral artery occlusion-challenge measured after 24 hrs by microscopic analysis; format: functional, organism-based; set-up: dose 80 mg/kg; summary of the method: as §1
# [5] = tested on: Rattus norvegicus; test: Antiischemic activity in Sprague-Dawley rat assessed as reduction in middle cerebral artery occlusion-induced necrosis in neurons at 80 mg/kg administered via gavage for 7 days prior to middle cerebral artery occlusion-challenge measured after 24 hrs by microscopic analysis; format: functional, organism-based; set-up: dose 80 mg/kg; summary of the method: as §1
# [6] = tested on: Rattus norvegicus; test: (§2) Antiischemic activity in Sprague-Dawley rat assessed as reduction in middle cerebral artery occlusion-induced water content in brain at 340 mg/kg administered via gavage for 7 days prior to middle cerebral artery occlusion-challenge measured after 24 hrs relative to control; format: functional, organism-based; set-up: dose 340 mg/kg; summary of the method: as §1
# [7] = tested on: Rattus norvegicus; test: as §2, with “infarct size” for “water content”, “hrs by triphenyltetrazolium chloride assay” for “hrs”; format: functional, organism-based; set-up: dose 340 mg/kg; summary of the method: as §1
# [8] = tested on: Rattus norvegicus; test: Antiischemic activity in Sprague-Dawley rat assessed as reduction in middle cerebral artery occlusion-induced neurological deficit scores at 340 mg/kg administered via gavage for 7 days prior to middle cerebral artery occlusion-challenge measured after 24 hrs relative to control; format: functional, organism-based; set-up: dose 340 mg/kg; summary of the method: as §1
# [9] = Plasma concentration in ICR mouse at 680 mg/kg, po after 8 hrs by HPLC analysis; format: ADME, organism-based; set-up: dose 680 mg/kg, route oral
# Summary of the method: (§3)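 Male ICR mice (30−35 g), n = 6 per time point, were given a single 680 mg/kg gavage dose and sacrificed at 0.5, 1, 2, 4 and 8 h. Brains were rinsed, weighed and homogenized in 3 volumes of saline. Plasma and homogenate were precipitated with 3 volumes of acetonitrile.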
# [10] = Plasma concentration in ICR mouse at 680 mg/kg, po after 2 hrs by HPLC analysis; format: ADME, organism-based; set-up: dose 680 mg/kg, route oral; summary of the method: as §3
# [11] = Plasma concentration in ICR mouse at 680 mg/kg, po after 0.5 hrs by HPLC analysis; format: ADME, organism-based; set-up: dose 680 mg/kg, route oral; summary of the method: as §3
# [12] = Biodistribution in ICR mouse brain at 680 mg/kg, po after 8 hrs by HPLC analysis; format: ADME, organism-based; set-up: dose 680 mg/kg, route oral; details: read-out: Drug uptake; summary of the method: as §3
# [13] = Biodistribution in ICR mouse brain at 680 mg/kg, po after 2 hrs by HPLC analysis; format: ADME, organism-based; set-up: dose 680 mg/kg, route oral; details: read-out: Drug uptake; summary of the method: as §3
# [14] = Aqueous solubility of the compound after 5 hrs by UV-spectrophotometric analysis; format: physicochemical; details: water
# [15] = tested on: Rattus norvegicus; test: Antithrombotic activity in Sprague-Dawley rat assessed as reduction in arteriovenous shunt-induced dry thrombus weight at 340 mg/kg, administered via gavage for 7 days prior to arteriovenous shunt-challenge measured up to 15 mins relative to control; format: functional, organism-based; set-up: dose 340 mg/kg
# Summary of the method: (§4)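 Male SD rats (250−280 g), n = 12 per group, dosed by gavage daily for 7 days in 0.5% CMC-Na. Two hours after the last dose, rats were anesthetized with chloral hydrate (300 mg/kg ip). A saline-filled 14 cm polyethylene catheter holding a 6 cm silk thread linked the left jugular vein and right carotid artery for 15 min. The thrombus was then weighed wet and dry. Results are mean ± SD, analysed by ANOVA/Tukey.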
# [16] = tested on: Rattus norvegicus; test: Antithrombotic activity in Sprague-Dawley rat assessed as reduction in arteriovenous shunt-induced wet thrombus weight at 340 mg/kg, administered via gavage for 7 days prior to arteriovenous shunt-challenge measured up to 15 mins relative to control; format: functional, organism-based; set-up: dose 340 mg/kg; summary of the method: as §4
# [17] = tested on: Rattus norvegicus; test: Antithrombotic activity in Sprague-Dawley rat assessed as reduction in arteriovenous shunt-induced wet thrombus weight at 80 mg/kg, administered via gavage for 7 days prior to arteriovenous shunt-challenge measured up to 15 mins relative to control; format: functional, organism-based; set-up: dose 80 mg/kg; summary of the method: as §4
# [18] = Stability in artificial intestinal juice assessed as compound remaining at pH 6.8 after 4 hr by HPLC analysis; format: physicochemical; details: simulated gi fluid, pH 6.8, 4 h
# [19] = Stability in artificial intestinal juice assessed as compound remaining at pH 6.8 after 8 hr by HPLC analysis; format: physicochemical; details: simulated gi fluid, pH 6.8, 8 h
# [20] = Stability in artificial intestinal juice assessed as compound remaining at pH 6.8 after 1 hr by HPLC analysis; format: physicochemical; details: simulated gi fluid, pH 6.8, 1 h
# [21] = Stability in artificial intestinal juice assessed as compound remaining at pH 6.8 after 2 hr by HPLC analysis; format: physicochemical; details: simulated gi fluid, pH 6.8, 2 h
# [22] = Stability in artificial gastric juice assessed as compound remaining at pH 1.5 after 4 hr by HPLC analysis; format: physicochemical; details: simulated gi fluid, pH 1.5, 4 h
# [23] = Stability in artificial gastric juice assessed as compound remaining at pH 1.5 after 8 hr by HPLC analysis; format: physicochemical; details: simulated gi fluid, pH 1.5, 8 h
# [24] = Stability in artificial gastric juice assessed as compound remaining at pH 1.5 after 1 hr by HPLC analysis; format: physicochemical; details: simulated gi fluid, pH 1.5, 1 h
# [25] = Stability in artificial gastric juice assessed as compound remaining at pH 1.5 after 2 hr by HPLC analysis; format: physicochemical; details: simulated gi fluid, pH 1.5, 2 h
# [26] = Stability in artificial gastric juice assessed as compound remaining at pH 1.5 measured immediately by HPLC analysis; format: physicochemical; details: simulated gi fluid
# [27] = Antiplatelet aggregation activity in rabbit platelets assessed as inhibition of ADP-induced platelet aggregation at 1 mM incubated for 5 mins prior to ADP-challenge measured within 5 mins by Born's turbidimetric analysis relative to control; format: functional; details: Oryctolagus cuniculus
# Summary of the method: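 Rabbit carotid blood was citrated (3.8%, 9:1). PRP was adjusted with PPP to 400−450 × 10⁹ platelets/L. PRP was preincubated with compound or DMSO for 5 min at 37 °C, then aggregation was induced with ADP at 10 μM. Maximum aggregation rate was recorded over 5 min using Born's turbidimetry. Inhibition % was calculated versus vehicle; n = 6, mean ± SD.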
# [28] = Antiplatelet aggregation activity in rabbit platelets assessed as inhibition of arachidonic acid-induced platelet aggregation incubated for 5 mins prior to arachidonic acid-challenge measured within 5 mins by Born's turbidimetric analysis; format: functional, cell-based; details: Oryctolagus cuniculus
# Summary of the method: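 Rabbit citrated PRP was adjusted to 400−450 × 10⁹ platelets/L and preincubated for 5 min at 37 °C with vehicle DMSO or compound at 0.1−1.6 mM (at least five concentrations). Aggregation was induced with arachidonic acid (0.33 mM, per the methods text). Maximum aggregation rate was recorded over 5 min by Born's turbidimetry, and IC₅₀ was derived from inhibition versus vehicle (mean ± SD).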
smiles,measurement,setting,value
CCCC[C@H](OC(=O)CN1CCN(C)CC1)c1ccccc1C(=O)O[C@H]1CO[C@H]2[C@@H]1OC[C@H]2OC(=O)c1ccccc1[C@H](CCCC)OC(=O)CN1CCN(C)CC1,Activity,[1],Active
same,Activity,[2],Active
same,Activity,[3],Active
same,Activity,[4],Active
same,Activity,[5],Active
same,Activity,[6],Active
same,Activity,[7],Active
same,Activity,[8],Active
same,concentration at 8 h,[9],69.7 ng/mL
same,concentration at 2 h,[10],186 ng/mL
same,concentration at 0.5 h,[11],320 ng/mL
same,concentration at 8 h,[12],16.7 ng/mL
same,concentration at 2 h,[13],174 ng/mL
same,solubility at 5 h,[14],11.2 mg/mL
same,Activity,[15],Active
same,Activity,[16],Active
same,Activity,[17],Active
same,Stability,[18],4.89 µM
same,Stability,[19],4.92 µM
same,Stability,[20],4.86 µM
same,Stability,[21],5.04 µM
same,Stability,[22],4.79 µM
same,Stability,[23],4.96 µM
same,Stability,[24],4.89 µM
same,Stability,[25],5 µM
same,Stability,[26],4.92 µM
same,inhibition at 1000 µM,[27],50.1%
same,IC50,[28],50 µM
